Bioassay records deposited in PubChem by several laboratories.
In the library only some 9.3% were active in any assay of this set; here they are far more common.
DAT uptake mod – changed hDAT dopamine uptake under cocaine IC80, either direction, primary screen, cocaine antagonist project, cell-based, LLC-PK1 hDAT, [14C]-dopamine uptake, MLSMR; LLC-PK1 hDAT cells, [14C]-dopamine uptake with cocaine IC80; actives deviate in either direction; B-score at 10 µM; 110,000 compounds, 1.3% hits; AID 449768, 2010;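 active = Z score or B-score, a plate-position-corrected score, falls beyond the plate's 99.7% confidence bounds, in either direction; inactive = both scores lie inside the 99.7% bounds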;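 also: scored against the spread of the other compound wells on the same plate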
Ecoli WT expand – growth inhibitors of wild-type E. coli, primary screen, strain BW25113, expanded library, OD600; growth inhibition, % at 100 µM; 98,000 compounds, 0.15% hits; OD600 absorbance;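 active = growth inhibition above about 50% at one test dose, limit read from the data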;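 also: growth measured after 20 h incubation at 37 °C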
PostGolgi ctrl – growth inhibition of yeast control strain, primary screen, counter-screen for post-Golgi transport modulator project | inhibition, % at 10 µM | efflux-deficient yeast background strain, growth absorbance A615, 16 h | 98,000 compounds, 5% hits
D1 allo mod – D1 CRE-luciferase signal change, two-sided – cell-based, HEK293 D1, dopamine EC30, D1 allosteric modulator project, primary screen; dopamine EC30 potentiation; actives deviate in either direction; B-score at 10 µM; 58,000 compounds, 5.9% hits;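 active = luminescence count or its row- and column-corrected plate score outside the 99.7% band of the plate's sample wells, on either side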
Target sequence (P21728 whole entry, looked up): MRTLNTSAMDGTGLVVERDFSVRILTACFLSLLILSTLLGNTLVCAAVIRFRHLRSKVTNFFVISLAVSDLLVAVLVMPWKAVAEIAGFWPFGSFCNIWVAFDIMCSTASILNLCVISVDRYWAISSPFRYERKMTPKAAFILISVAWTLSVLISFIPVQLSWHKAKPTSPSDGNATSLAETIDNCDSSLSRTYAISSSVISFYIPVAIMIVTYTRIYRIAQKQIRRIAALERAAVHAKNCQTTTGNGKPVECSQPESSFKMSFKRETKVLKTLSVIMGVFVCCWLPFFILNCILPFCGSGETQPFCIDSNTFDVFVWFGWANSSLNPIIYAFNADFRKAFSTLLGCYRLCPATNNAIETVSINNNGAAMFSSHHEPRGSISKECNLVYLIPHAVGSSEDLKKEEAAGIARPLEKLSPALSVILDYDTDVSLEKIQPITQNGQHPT
PostGolgi yeast – phenotypic screen on post-Golgi transport, primary screen; post-Golgi transport phenotypic cell assay; inhibition, % at 10 µM; 98,000 compounds, 0.9% hits; AID 739, 2007;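 also: yeast cells grown in 1536-well plates; yeast grown about 18 h at 30C before absorbance read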
tolC growth inh – growth inhibitors of E. coli tolC mutant, primary screen, strain BW25113 ΔtolC::kan, 384-well; growth inhibition, % at 10 µM (by protocol); OD615; AID 573, 2007; 65,000 compounds, 2.2% hits;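 active = growth inhibition at or above a cutoff equal to the mean over every tested compound plus 3 SD, cut at about 60% in these data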;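 also: growth measured after 20 h incubation at 37 °C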
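Doses: one dose of 10 µM final / Material: E. coli BW25113 ΔtolC::kan, tolC deletion mutant strain / Buffer or medium: LB with kanamycin 50 µg/mL / Evaluation: percent growth inhibition / Detection: optical density read at 615 nm / Incubation: 37 °C, 20 h exposure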
D1 mod confirm – D1 receptor positive allosteric modulators, retest, confirmation, cell-based, HEK293 D1, CRE-luciferase, duplicate; dopamine EC30 potentiation; hits give high values; 2,200 compounds, 88% hits; luminescence at 10 µM; shares compounds with D1 allo mod;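 active = luminescence in either of two replicates above the same-plate mean plus 3 SD of the low-dose dopamine control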
D1 no dopamine – D1 receptor agonism without dopamine, confirmation, mechanism study for D1 allosteric modulator project, cell-based, HEK293 D1, CRE-luciferase, secondary assay 1 | shares compounds with D1 allo mod | luminescence, no dopamine; hits give high values | luminescence at 10 µM | 1,900 compounds, 0.8% hits | AID 646, 2007; in the data active = luminescence above about 3900
Isoprot counter – isoproterenol response counter-screen activity for D1 modulators; shares compounds with D1 allo mod; HEK293 D1 CRE-luciferase, isoproterenol EC30 counter-screen; calls only at 10 µM; 2,200 compounds, 63% hits; AID 647;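 active = luminescence in either replicate above plate mean of wells with a partly effective reference agonist dose plus 3 SD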;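 also: isoproterenol raises cAMP through native beta-adrenoceptor Gs so signal bypasses D1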
* marks the source's active call; other numbers are inactive results; i = inactive; / = no result given; + = active, no number. Rule as the data show it, unless noted: active = inhibition above about 30%; inactive = the rest.

SMILES	DAT uptake mod	Ecoli WT expand	PostGolgi ctrl	D1 allo mod	PostGolgi yeast	tolC growth inh	D1 mod confirm	D1 no dopamine	Isoprot counter
COC(=O)CSc1nc2sc(C)c(C)c2c(=O)n1C	1.1	-4	23	6.1*	-3	11	7584*	848	+
COc1cc(OC)cc(C(=O)N2CCC(n3c(C)nc4cc(F)ccc43)CC2)c1	/	1	6	0.94	-2	-7	/	/	/
CCC(C)n1c(-c2cccs2)nc2nc3ccccc3nc21 (stereo not drawn)	-0.45	-3	35*	10*	3	29	15740*	1736	+
O=C(CSc1nc(-c2ccco2)cc(C(F)(F)F)n1)Nc1ccc2c(c1)OCO2	-0.9	/	/	1.1	/	11	/	/	/
CC(C)(C)n1nnnc1CN1C2CCC1CC(NC(=O)Nc1ccccc1)C2 (stereo not drawn)	0.52	-2	0	4.8*	14	2	5228	/	i
NS(=O)(=O)c1ccc(NC(=O)COC(=O)CCNC(=O)NC23CC4CC(CC(C4)C2)C3)cc1	-0.057	0	8	1.6	-1	14	/	/	/
O=C(CSc1nnc2c3ccccc3c3ccccc3c2n1)Nc1ccccc1F	/	11	15	/	0	/	/	/	/
CNc1nn(-c2cccc(Cl)c2)nc1N	0.67	22	7	4.2*	11	-6	8344*	1588	i
Cc1c(NC(=O)c2cc(CC(C)C)on2)c(=O)n(-c2ccccc2)n1C	-0.055	-3	9	/	-6	/	/	/	/
CC(C)SC1=NC(C)(C)C=C(/C=C/c2ccc(Cl)cc2Cl)N1	0.88	2	27	/	3	/	/	/	/
O=C(Cn1nc(-c2cccc([N+](=O)[O-])c2)c2ccccc2c1=O)Nc1cccnc1	-0.23	0	7	/	0	/	/	/	/
C=CCNc1nc2ccccc2nc1NS(=O)(=O)c1cccs1	-0.048	7	3	6.9*	-6	30	11704*	/	+
CCOC(=O)c1cnn(-c2cccc(Cl)c2)c1N	0.35	8	13	4.6*	-3	-7	12468*	1660	i
COc1ccc(OC)c(C2=Nn3c(nnc3-c3cc(OC)c(OC)c(OC)c3)SC2)c1	1.2	-1	24	0.98	9	14	/	/	/
Cc1ccc(NC(=O)CSc2nnc(Cn3c(=O)sc4ccccc43)n2C)cc1Cl	/	-15	-8	-2.9	4	-1	/	/	/
COc1ccc2nc3oc(C(=O)N4CCN(c5cccc(Cl)c5)CC4)cc3cc2c1	0.025	-7	35*	3.6*	0	15	5456	1484	i
CCOC(=O)N1CCN(S(=O)(=O)c2cccc3ccc(C)nc23)CC1	0.0068	-1	4	-0.041	-1	-1	/	/	/
CCOc1ccc(-n2c(SC(C)C)nc3c(c2=O)SCC3)cc1	-0.052	-12	3	14*	-6	19	19936*	1704	+
Cn1c(=O)c2c(-c3ccc(C(C)(C)C)cc3)n(N3CCOCC3)cc2n(C)c1=O	-0.36	-6	9	3.8*	-4	-22	9948*	1848	i
O=C1c2cccnc2C(Nc2ccccc2)N1Cc1ccco1 (stereo not drawn)	-0.89	3	1	/	1	/	/	/	/
CCC(Sc1nc2n[nH]c(C)c2c(=N)n1-c1cc(Cl)ccc1C)C(=O)N1CCOCC1 (stereo not drawn)	0.35	-9	2	6.4*	-3	-18	12280*	1844	+
CCOC(=O)C(CC)n1nc(C)n2c(cc3occc32)c1=O (stereo not drawn)	-1.1	11	7	/	-2	/	/	/	/
O=C(Nc1cccc(NC(=O)c2nccc3ccccc23)c1)c1ccco1	/	/	/	0.67	/	17	/	/	/
CCC(NC(C)C)C(O)c1ccc(O)c2[nH]c(=O)ccc12 (stereo not drawn)	-0.95	/	/	14*	/	19	8644*	3980*	+
Cc1c(C(=O)Nc2ccc3c(c2)OCCO3)sc2nc(-c3ccccc3)cn12	-0.63	/	/	-0.32	/	46	/	/	/
SMILES	DAT uptake mod	Ecoli WT expand	PostGolgi ctrl	D1 allo mod	PostGolgi yeast	tolC growth inh	D1 mod confirm	D1 no dopamine	Isoprot counter
O=c1ccn(Cc2ccccc2)c(=O)n1Cc1ccccc1	2.8*	2	5	2.9*	-3	2	12736*	1644	+
Cc1cnn(-c2nc(-c3cccs3)cc(C(F)(F)F)n2)c1	0.087	6	22	15*	18	38	14404*	/	+
CCCc1cc(-c2n[nH]c(C)c2-c2ccc(C(=O)OCC)o2)c(O)cc1O	-0.24	17	5	0.83	-19	31	/	/	/
COc1cccc(CSc2nc3sc(C)c(C)c3c(=O)n2Cc2ccco2)c1	-0.19	-11	-2	-0.0025	-4	7	/	/	/
COc1ccccc1NC(=O)c1ccc(NS(=O)(=O)c2c(C)noc2C)cc1	-0.98	-8	6	0.036	2	20	/	/	/
CCOC(=O)/C(N=Nc1c(Br)cc(Br)cc1Br)=C(\C)O	-0.29	-4	12	/	12	/	/	/	/
CCN(CC)CC(=O)Nc1c(C)cc(C)cc1C	/	3	1	/	1	-14	/	/	/
Oc1[nH]c2ccccc2c1C1=NCCCC1	0.052	4	5	0.0021	-6	-8	/	/	/
COc1ccc2c(C)c(C(=O)NCC(C)O)oc2c1OC (stereo not drawn)	-1.2	-6	7	7.5*	0	-10	11688*	1436	+
Cc1ccc(NCc2nnc(SC(C)C(=O)N/N=C/c3ccc(C)o3)n2-c2ccccc2)cc1 (stereo not drawn)	-0.0093	8	5	/	4	/	/	/	/
Cc1cccc(-c2c3c(=O)n(C)c(=O)n(C)c3c3cccnn23)c1	0.4	1	4	22*	2	1	23480*	1672	+
COc1nccc(Nc2ccccc2)c1C#N	-0.88	4	6	6.6*	10	-10	14732*	/	+
COC(=O)C1=C(C)N(CC2CC2)C(=O)N[C@H]1c1ccccc1	-0.14	/	/	/	/	/	/	/	/
CCOc1ccccc1NC(=O)CCSc1nc2n[nH]c(C)c2c(=N)n1-c1ccccc1Cl	-0.94	-15	14	3.8*	-8	-4	11132*	1584	+
